These results are taken from ChEMBL document CHEMBL2021791, “Synthesis, structure-activity relationships and biological evaluation of caudatin derivatives as novel anti-hepatitis B virus agents” (Bioorg Med Chem, 2012).

For data set [1], the system named is Hepatitis B virus. Briefly: Antiviral activity against Hepatitis B virus infected in human HepG2(2.2.15) cells assessed as suppression of HBsAg secretion by ELISA. It is filed as functional, organism-based. For orientation: An ELISA detects its analyte on a solid surface through an enzyme-linked reagent.
Data set [2] concerns Hepatitis B virus. Briefly: Antiviral activity against Hepatitis B virus infected in human HepG2(2.2.15) cells assessed as suppression of HbeAg secretion by ELISA. It is filed as functional, organism-based.
Data set [3] deals with Hepatitis B virus. Kind of data set: Antiviral activity against Hepatitis B virus infected in human HepG2(2.2.15) cells assessed as inhibition of viral DNA replication by RT-PCR analysis. The class given is functional, organism-based.
Data set [4] in a line: Cytotoxicity against human HepG2(2.2.15) cells by MTT assay. The class given is cell-based. Particulars: HepG2(2.2.15) cells. Put shortly: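 HepG2 2.2.15 cells were exposed to compounds and viability was read by a modified MTT method. CC50 is the concentration giving 50% cytotoxicity. Values are means of at least two experiments.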
Data set [5] concerns Hepatitis B virus. Briefly: Selectivity ratio of CC50 for human HepG2(2.2.15) cells to IC50 for Hepatitis B virus infected in human HepG2(2.2.15) cells assessed as inhibition of viral replication. It is filed as cell-based. Particulars: read-out: Ratio CC50/IC50. Put shortly:
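The selectivity index was calculated as CC50/IC50. CC50 is MTT cytotoxicity in HepG2 2.2.15 cells. No index was given where a value could not be obtained.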

Each structure is given as a SMILES string.

By IC50 is commonly meant the point on the concentration scale where inhibition reaches its midpoint. One may read the CC50 as the concentration that lowers cell viability or growth by half. With `COC(=O)COCC(=O)O[C@H]1CC[C@@]2(C)C(=CC[C@]3(O)[C@@H]2C[C@@H](OC(=O)/C=C(\C)C(C)C)[C@@]2(C)[C@]3(O)CC[C@@]2(O)C(C)=O)C1`, the IC50 in the data set with Hepatitis B virus [1] was 51.6 µM; with Hepatitis B virus [2], 78.6 µM; in the data set with Hepatitis B virus [3], above 105 µM. Besides, the midpoint of cytotoxicity in data set [4], the CC50, lay at 25.3 µM.
With `CC(=O)[C@]1(O)CC[C@@]2(O)[C@]1(C)[C@H](OC(=O)/C=C(\C)C(C)C)C[C@@H]1[C@@]3(C)CC[C@H](OC(=O)c4ccc(F)nc4)CC3=CC[C@]12O`, the IC50 in the data set with Hepatitis B virus [1] is 15.6 µM; with Hepatitis B virus [2] it was above 687 µM; in the data set with Hepatitis B virus [3], 4.97 µM. Besides, the CC50 in data set [4] worked out at 14.3 µM. Further, in the data set on Hepatitis B virus [5], the selectivity ratio turned out to be 2.9.
In the case of `CC(=O)[C@]1(O)CC[C@@]2(O)[C@]1(C)[C@H](OC(=O)/C=C(\C)C(C)C)C[C@@H]1[C@@]3(C)CC[C@H](OC(=O)c4ccc(Br)cn4)CC3=CC[C@]12O`, the results for the half-maximal inhibitory concentration (IC50) with Hepatitis B virus [1], in the data set on Hepatitis B virus [2] and in the data set on Hepatitis B virus [3] were 76.5 µM, above 626 µM and 12.5 µM, respectively. The CC50 in data set [4] was 48.4 µM. Moreover, in the data set on Hepatitis B virus [5], the selectivity ratio turned out to be 3.9.
Consider `CC(=O)[C@]1(O)CC[C@@]2(O)[C@]1(C)[C@H](OC(=O)/C=C(\C)C(C)C)C[C@@H]1[C@@]3(C)CC[C@H](OC(=O)c4ccnn4C)CC3=CC[C@]12O`, for which the IC50 is 14.5 µM with Hepatitis B virus [1], above 721 µM in the data set with Hepatitis B virus [2] and 2.82 µM in the data set on Hepatitis B virus [3]. The CC50 in data set [4] was 10.1 µM. Further, the selectivity ratio in the data set on Hepatitis B virus [5] stood at 3.6.
As to `COc1cc(C(=O)O[C@H]2CC[C@@]3(C)C(=CC[C@]4(O)[C@@H]3C[C@@H](OC(=O)/C=C(\C)C(C)C)[C@@]3(C)[C@]4(O)CC[C@@]3(O)C(C)=O)C2)on1`, the IC50 in the data set on Hepatitis B virus [1] was 201 µM; in the data set on Hepatitis B virus [2], above 1180 µM; in the data set with Hepatitis B virus [3] it was 17 µM. In addition, in data set [4], the CC50 was 133 µM. In the data set on Hepatitis B virus [5], the selectivity ratio was 7.8.
Consider `CC(=O)[C@]1(O)CC[C@@]2(O)[C@]1(C)[C@H](OC(=O)/C=C(\C)C(C)C)C[C@@H]1[C@@]3(C)CC[C@H](OC(=O)Cc4ccncc4)CC3=CC[C@]12O`, for which the IC50 with Hepatitis B virus [1] is 19.7 µM; with Hepatitis B virus [2] it was above 32.8 µM; in the data set on Hepatitis B virus [3], above 414 µM. Also, half-maximal cytotoxicity in data set [4] (CC50) was put at 39.9 µM.
For the compound `CC(=O)[C@]1(O)CC[C@@]2(O)[C@]1(C)[C@H](OC(=O)/C=C(\C)C(C)C)C[C@@H]1[C@@]3(C)CC[C@H](OP(=O)(Oc4ccccc4)Oc4ccccc4)CC3=CC[C@]12O`, the IC50 was above 1940 µM in the data set on Hepatitis B virus [1], above 1940 µM in the data set on Hepatitis B virus [2] and above 485 µM in the data set on Hepatitis B virus [3]. This compound showed a CC50 in data set [4] above 1940 µM.
As for `CC(=O)[C@]1(O)CC[C@@]2(O)[C@]1(C)[C@H](OC(=O)/C=C(\C)C(C)C)C[C@@H]1[C@@]3(C)CC[C@H](OC(=O)CO)CC3=CC[C@]12O`, the figures for the IC50 in the data set on Hepatitis B virus [1], in the data set on Hepatitis B virus [2] and in the data set with Hepatitis B virus [3] were 192 µM, 147 µM and 219 µM, respectively. This compound also showed a cytotoxic concentration (CC50) in data set [4] of 136 µM.
Consider `CC(=O)[C@]1(OC(=O)CCN2C(=O)c3ccccc3C2=O)CC[C@@]2(O)[C@]1(C)[C@H](OC(=O)/C=C(\C)C(C)C)C[C@@H]1[C@@]3(C)CC[C@H](OC(=O)CCN4C(=O)c5ccccc5C4=O)CC3=CC[C@]12O`, for which the IC50 in the data set on Hepatitis B virus [1] was above 809 µM; in the data set on Hepatitis B virus [2], above 809 µM; in the data set on Hepatitis B virus [3] it was above 202 µM. Also, in data set [4], the CC50 was above 809 µM.
On to `CC(=O)[C@]1(OC(=O)CCC(=O)O)CC[C@@]2(O)[C@]1(C)[C@H](OC(=O)/C=C(\C)C(C)C)C[C@@H]1[C@@]3(C)CC[C@H](OC(=O)CCC(=O)O)CC3=CC[C@]12O`, for which the IC50 in the data set with Hepatitis B virus [1] is 653 µM; in the data set on Hepatitis B virus [2], above 966 µM; in the data set with Hepatitis B virus [3], above 241 µM. In data set [4], this compound gave a CC50 of 483 µM.
The corresponding values for `CC(=O)[C@]1(OC(=O)CCCC(=O)O)CC[C@@]2(O)[C@]1(C)[C@H](OC(=O)/C=C(\C)C(C)C)C[C@@H]1[C@@]3(C)CC[C@H](OC(=O)CCCC(=O)O)CC3=CC[C@]12O` are above 268 µM, above 268 µM, above 268 µM and above 268 µM.
